From ChEMBL document CHEMBL1153913, “5-Arylidene-2-phenylimino-4-thiazolidinones as PTP1B and LMW-PTP inhibitors” (Bioorg Med Chem, 2009)

Columns and labels:
[1] = target: T1, Tyrosine-protein phosphatase non-receptor type 1 (Homo sapiens, UniProt P18031); assay: Inhibition of GST-tagged human PTP1B
T1 sequence (P18031 whole entry): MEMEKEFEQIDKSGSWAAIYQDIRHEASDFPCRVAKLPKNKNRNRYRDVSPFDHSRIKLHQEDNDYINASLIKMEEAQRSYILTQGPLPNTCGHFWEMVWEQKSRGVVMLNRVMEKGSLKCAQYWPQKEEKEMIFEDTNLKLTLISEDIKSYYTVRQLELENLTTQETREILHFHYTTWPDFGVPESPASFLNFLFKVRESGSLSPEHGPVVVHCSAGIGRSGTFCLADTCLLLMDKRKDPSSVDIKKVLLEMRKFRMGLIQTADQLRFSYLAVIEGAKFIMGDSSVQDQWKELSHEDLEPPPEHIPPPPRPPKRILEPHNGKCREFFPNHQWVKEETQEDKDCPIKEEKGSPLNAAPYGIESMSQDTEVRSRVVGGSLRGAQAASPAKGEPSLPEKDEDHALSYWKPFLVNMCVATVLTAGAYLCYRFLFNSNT
Summary of the method: (§1)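 p-Nitrophenylphosphate hydrolysis at 37 °C in pH 7.0 buffer with 0.075 M β,β-dimethylglutarate, 1 mM EDTA and 5 mM DTT. The enzyme was added to start the reaction, which was stopped with 1 M KOH. Released p-nitrophenolate was read at 400 nm. Initial rates were measured in triplicate with substrate fixed at each PTP's Km. IC50 was fitted from Vi/V0 = IC50/(IC50+[I]).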

[2] = target: T2, Low molecular weight phosphotyrosine protein phosphatase (Saccharomyces cerevisiae S288c, UniProt P40347); assay: Inhibition of Saccharomyces cerevisiae Ltp1; summary of the method: as §1
T2 sequence (P40347 whole entry): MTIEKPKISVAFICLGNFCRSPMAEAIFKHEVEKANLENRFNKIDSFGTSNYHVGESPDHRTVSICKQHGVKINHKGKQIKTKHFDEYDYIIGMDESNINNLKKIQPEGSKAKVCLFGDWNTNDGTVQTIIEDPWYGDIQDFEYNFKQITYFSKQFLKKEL

[3] = target: T3, Low molecular weight phosphotyrosine protein phosphatase (Homo sapiens, UniProt P24666); assay: Inhibition of GST-tagged human LMW PTP1B IF1 isoform; summary of the method: as §1
T3 sequence (P24666 whole entry): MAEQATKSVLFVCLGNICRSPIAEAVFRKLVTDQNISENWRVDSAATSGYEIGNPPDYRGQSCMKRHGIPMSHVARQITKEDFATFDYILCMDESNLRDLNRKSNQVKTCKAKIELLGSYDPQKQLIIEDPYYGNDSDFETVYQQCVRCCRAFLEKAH

[4] = target: Low molecular weight PTP, IF2 isoform (Homo sapiens); assay: Inhibition of GST-tagged human LMW PTP1B IF2 isoform

Compound	IC50 [1] [µM]	IC50 [2] [µM]	IC50 [3] [µM]	IC50 [4] [µM]
O=C(O)c1ccc(CN2C(=O)/C(=C/c3cccc(Oc4ccccc4)c3)S/C2=N\c2ccccc2)cc1	1.9	11.1		
O=C(O)c1ccc(CN2C(=O)/C(=C/c3ccc4ccccc4c3)S/C2=N\c2ccccc2)cc1	1.9	27.6	3.7	13.8
O=C(O)c1ccc(CN2C(=O)/C(=C/c3ccc(OCc4ccccc4)cc3)S/C2=N\c2ccccc2)cc1	1.1	15.9		
O=C(O)c1ccc(CN2C(=O)/C(=C/c3ccc(Oc4ccccc4)cc3)S/C2=N\c2ccccc2)cc1	1.1	6.3		
O=C(O)c1ccc(CN2C(=O)/C(=C/c3cccc(OCc4ccccc4)c3)S/C2=N\c2ccccc2)cc1	3.8	12.9		

Other lines, results leading:

IC50 [1] [µM]	IC50 [2] [µM]	IC50 [3] [µM]	IC50 [4] [µM]	Compound
35.4	> 250	62.5	> 250	O=C(O)c1ccc(CN2C(=O)/C(=C/c3cccc(O)c3)S/C2=N\c2ccccc2)cc1
30.1	195	47.7	270	O=C(O)c1ccc(CN2C(=O)/C(=C/c3ccc(O)cc3)S/C2=N\c2ccccc2)cc1
14	> 500			O=C(O)c1ccc(CN2C(=O)/C(=C/c3cccc4ccccc34)S/C2=N\c2ccccc2)cc1
19.5	345			O=C(O)c1ccc(CN2C(=O)/C(=C/c3ccc(O)c(C(=O)O)c3)S/C2=N\c2ccccc2)cc1
32.1	> 250			COc1ccc(/C=C2\S/C(=N\c3ccccc3)N(Cc3ccc(C(=O)O)cc3)C2=O)cc1O
33.7	> 250			COc1cc(/C=C2\S/C(=N\c3ccccc3)N(Cc3ccc(C(=O)O)cc3)C2=O)ccc1O
